Results as given in ChEMBL document CHEMBL1123566, “Synthesis and cardiac electrophysiological activity of 2- and 3-[(substituted phenyl)alkyl]quinuclidines. Structure-activity relationships” (1987).
Values joined by “and” are separate entries in the source; they are usually repeats but may differ in a detail not shown here. Identical values can stand only once.

Assays:
[1] = test system: Canis familiaris; test: Heart rate was determined by intraduodenal administration of two dosages of 30 mg/kg of compound in anesthetized dogs. Value was reported for experiment 1; format: functional, Canis lupus familiaris
Procedure, shortened: (§1)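 Anesthetized dogs; compound given intraduodenally, generally as two doses, the second a cumulative (high) dose. LV functional refractory period and conduction time measured 15, 30 and 45 min after dosing; heart rate and blood pressure measured during nonpacing intervals. Values are % change from control, given per individual animal. Active if FRP or CT prolonged by ≥12%.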

[2] = test system: Canis familiaris; test: Heart rate was determined by intraduodenal administration of two dosages of 30 mg/kg of compound in anesthetized dogs. Value was reported for experiment 2; format: functional, Canis lupus familiaris; procedure, shortened: as §1
[3] = test system: Canis familiaris; test: Conduction time was determined by intraduodenal administration of 30 mg/kg (high dose) of compound in anesthetized dogs. Value was reported for experiment 1; format: functional, Canis lupus familiaris; procedure, shortened: as §1
[4] = test system: Canis familiaris; test: Conduction time was determined by intraduodenal administration of 30 mg/kg (high dose) of compound in anesthetized dogs. Value was reported for experiment 2; format: functional, Canis lupus familiaris; procedure, shortened: as §1
[5] = test system: Canis familiaris; test: Conduction time was determined by intraduodenal administration of 10 mg/kg (low dose) of compound in anesthetized dogs. Value was reported for experiment 1; format: functional, Canis lupus familiaris; procedure, shortened: as §1
[6] = test system: Canis familiaris; test: Conduction time was determined by intraduodenal administration of 10 mg/kg (low dose) of compound in anesthetized dogs. Value was reported for experiment 2; format: functional, Canis lupus familiaris; procedure, shortened: as §1
[7] = test system: Canis familiaris; test: Heart rate was determined by intraduodenal administration of two dosages of 10 mg/kg of compound in anesthetized dogs. Value was reported for experiment 1; format: functional, Canis lupus familiaris; procedure, shortened: as §1
[8] = test system: Canis familiaris; test: Heart rate was determined by intraduodenal administration of two dosages of 10 mg/kg of compound in anesthetized dogs. Value was reported for experiment 2; format: functional, Canis lupus familiaris; procedure, shortened: as §1
[9] = test system: Canis familiaris; test: Left ventricular refractory period was determined by intraduodenal administration of 10 mg/kg (low dose) of compound in anesthetized dogs. Value was reported for experiment 1; format: functional, Canis lupus familiaris, Cardiac ventricle
Procedure, shortened: (§2)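 Anesthetized dogs received two intraduodenal doses, the second cumulative (low dose/high dose). Left ventricular FRP and CT were measured 15, 30 and 45 min after dosing. Heart rate and mean blood pressure were taken during nonpacing intervals. Values are percent change from control. The vehicle was 5% dextrose in water/tragacanth. Activity was defined as ≥12% prolongation of FRP or CT.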

[10] = test system: Canis familiaris; test: Left ventricular refractory period was determined by intraduodenal administration of 10 mg/kg (low dose) of compound in anesthetized dogs. Value was reported for experiment 2; format: functional, Canis lupus familiaris, Cardiac ventricle; procedure, shortened: as §2
[11] = test system: Canis familiaris; test: Left ventricular refractory period was determined by intraduodenal administration of 30 mg/kg (high dose) of compound in anesthetized dogs. Value was reported for experiment 1; format: functional, Canis lupus familiaris, Cardiac ventricle; procedure, shortened: as §2
[12] = test system: Canis familiaris; test: Left ventricular refractory period was determined by intraduodenal administration of 30 mg/kg (high dose) of compound in anesthetized dogs. Value was reported for experiment 2; format: functional, Canis lupus familiaris, Cardiac ventricle; procedure, shortened: as §2
[13] = test system: Canis familiaris; test: Mean arterial blood pressure was determined by intraduodenal administration of two dosages of 30 mg/kg of compound in anesthetized dogs. Value was reported for experiment 1; format: functional, Canis lupus familiaris; procedure, shortened: as §2
[14] = test system: Canis familiaris; test: Mean arterial blood pressure was determined by intraduodenal administration of two dosages of 30 mg/kg of compound in anesthetized dogs. Value was reported for experiment 2; format: functional, Canis lupus familiaris; procedure, shortened: as §2
[15] = test system: Canis familiaris; test: Mean arterial blood pressure was determined by intraduodenal administration of two dosages of 10 mg/kg of compound in anesthetized dogs. Value was reported for experiment 1; format: functional, Canis lupus familiaris; procedure, shortened: as §2
[16] = test system: Canis familiaris; test: Mean arterial blood pressure was determined by intraduodenal administration of two dosages of 10 mg/kg of compound in anesthetized dogs. Value was reported for experiment 2; format: functional, Canis lupus familiaris; procedure, shortened: as §2
[17] = organism: Canis familiaris; test: In vitro electrophysiological evaluation in canine cardiac ventricular muscle reported as maximum % change for functional refractory period (FRP) at 0.1-100 uM concentration range; concentration at which it occurred is 100 uM; set-up: species or system Canis lupus familiaris, Muscle tissue
Procedure, shortened: (§3)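 Canine right ventricle and papillary muscle strips in oxygenated Tyrode's solution, fitted with stimulating and recording electrodes. The extra-stimulus conduction-interval method was adapted for in vitro use. FRP and CT were read from a conduction-interval curve before and after various compound concentrations, and expressed as percent change from control. Compounds were taken from 10 mM deionized-water stock into Tyrode's. Each strip was used once as its own control.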

[18] = organism: Canis familiaris; test: In vitro electrophysiological evaluation in canine cardiac ventricular muscle reported as % change for the functional refractory period (FRP) at 10 uM at concentration range of 0.1-100 uM; set-up: species or system Canis lupus familiaris, Muscle tissue; procedure, shortened: as §3
[19] = organism: Canis familiaris; test: In vitro electrophysiological evaluation in canine cardiac ventricular muscle reported as % change for conduction time(CT) at 10 uM at 0.1-100 uM concentration range; Minimal (<10% decrease or increase in CT).; format: functional, Canis lupus familiaris, Muscle tissue
[20] = organism: Canis familiaris; test: In vitro electrophysiological evaluation in canine cardiac ventricular muscle reported as maximum % change for conduction time(CT) at 0.1-100 uM concentration range; Minimal (<10% decrease or increase in CT).; format: functional, Canis lupus familiaris, Muscle tissue; procedure, shortened: as §3
[21] = organism: Canis familiaris; test: In vitro electrophysiological evaluation in canine cardiac Purkinje fibres reported as percent change Vmax at 10 uM at concentration range of 0.1-100 uM; Minimal (<10% decrease or increase in V max).; format: functional, organism-based; details: Canis lupus familiaris, Purkinje fiber
Procedure, shortened: (§4)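 Canine cardiac Purkinje fibres, intracellular microelectrode recording, paced at a basic cycle length of 1 s. APD95 and Vmax read simultaneously. Compound: 10 mM stock in deionized water, diluted into Tyrode's solution, tested over the stated concentration range. Each fibre used once as its own control. Result is % change from control, given at 10 µM or as the maximum with its concentration. M = <10% decrease or an increase in Vmax.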

[22] = organism: Canis familiaris; test: In vitro electrophysiological evaluation in canine cardiac Purkinje fibres reported as percent change Vmax at 10 uM at concentration range of 1-100 uM.; format: functional; details: Canis lupus familiaris, Purkinje fiber; procedure, shortened: as §4
[23] = organism: Canis familiaris; test: In vitro electrophysiological evaluation in canine cardiac occurred is 100 uM; format: functional; details: Canis lupus familiaris; Heart
[24] = organism: Canis familiaris; test: In vitro electrophysiological evaluation in canine cardiac Purkinje fibres reported as maximum percent change Vmax concentration range of 0.1-100 uM; Minimal (<10% decrease or increase in V max).; format: functional; details: Canis lupus familiaris; Purkinje fiber; procedure, shortened: as §4
[25] = organism: Canis familiaris; test: (§5) In vitro electrophysiological activity in canine cardiac occurred is 10 uM; format: functional, Canis lupus familiaris, Heart
[26] = organism: Canis familiaris; test: In vitro electrophysiological evaluation in canine cardiac Purkinje fibres reported as % change for action potential duration at 10 uM at 0.1-100 uM concentration range; format: functional, Canis lupus familiaris, Purkinje fiber; procedure, shortened: as §4
[27] = organism: Canis familiaris; test: In vitro electrophysiological evaluation in canine cardiac Purkinje fibres reported as % change for action potential duration at a concentration of 10 uM; format: functional, Canis lupus familiaris, Purkinje fiber; procedure, shortened: as §4
[28] = organism: Canis familiaris; test: as §5; format: functional, Canis lupus familiaris, Heart; remark: listed apart in the source

Work on `CC(=O)C(CC1C(=O)C2CCN1CC2)C(=O)c1ccc([N+](=O)[O-])cc1.Cl` (stereo not drawn) yielded an HR [1] of -14%, an HR [2] of -32% and a CT [3] of -3%. For the same molecule, the CT [4] was 11%, the CT [5] was -3% and the CT [6] was 9%. The HR [7] was -11%, the HR [8] was -36% and the “LV FRP” value [9] was 9%. For the same molecule, the “LV FRP” value [10] was 16%, the “LV FRP” value [11] was 13% and the “LV FRP” value [12] was 22%. For the same molecule, the Mean blood pressure [13] was 12%, the Mean blood pressure [14] was -30% and the Mean blood pressure [15] was 10%. The Mean blood pressure [16] was -39%, the FRP [17] was 23% and 30% and the FRP [18] was 21% and 28%. It also gave a CT [19] of under 10%, a CT [20] of under 10% and a Vmax [21] of under 10%. The Vmax [22] was -18%, the Vmax [23] was -24% and the Vmax [24] was under 10%. The APD95 [25] was 29%, the APD95 [26] was 29% and the APD95 [27] was 28%. It also gave an APD95 [28] of 28%.
